# Test results published in paper PMC4317571 (Structure (London, England : 1993), 2015).
# Where no end group is shown, it is not given here. Me2 = dimethyl on the lysine side-chain amine
# Key:
# p53K382me2 in U2OS cells = assay: Immunoblot of immunoprecipitated p53: anti-p53K382me2 reactivity; type: cell-based, human
# How it was run: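 Sub-confluent U2OS cells were grown in DMEM with 10% FBS and left untreated or given doxorubicin for 4 h. TSA (400 nM) was given for 1 h, in combined treatment added 3 h after doxorubicin. Cells were lysed in Tris pH 7.4/NaCl/Triton buffer with inhibitors. p53 was pulled down from 1 mg protein on DO-1 agarose overnight at 4 °C and eluted non-reducing at 70 °C. Blots were probed overnight at 4 °C with anti-K382me2 and a light-chain-specific secondary.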
# [1] = tested on: p300/CBP at p53 target regions; assay: p300 ChIP-seq enrichment at p53 target regions; type: cell-based; details: meta-analysis of public ChIP-seq data, mouse ES cells
# GST 53BP1-TTD = assay: Biotinylated p53 peptide microarray binding of GST-tagged 53BP1 TTD; details: biotinylated p53 peptides; four replicate array binding experiments
# How it was run: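 Biotinylated p53 C-terminal peptides (residues 366–390) printed on streptavidin-coated glass slides, then probed with GST-tagged 53BP1 TTD. Binding is shown as normalized mean intensity on a 0 (undetectable) to 1 (strong) scale from four replicate array experiments. Agreement between duplicate arrays was assessed by linear regression correlation.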
# 53BP1 TTD, wild type = 53BP1 TTD, wild type (Homo sapiens, UniProt Q12888); assay: NMR binding to 53BP1 TTD; details: 15N-labeled TTD, peptide titrated in
# Chain of 53BP1 TTD, wild type (Q12888 1484-1603 limits assumed): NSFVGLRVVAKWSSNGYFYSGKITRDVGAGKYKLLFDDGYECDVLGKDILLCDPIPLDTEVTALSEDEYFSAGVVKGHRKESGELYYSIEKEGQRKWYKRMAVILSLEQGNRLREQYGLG
# [2] = tested on: anti-p53K382me2 antibodies; assay: Dot-blot reactivity of anti-p53K382me2 antibody toward p53 peptides; type: binding, rabbit; details: relative to p53K381acK382me2 peptide, residues 377–386
molecule,measurement,setting,value
CC(/C=C/C(=O)NO)=C\[C@@H](C)C(=O)c1ccc(N(C)C)cc1 [TSA],p53K382me2 level under basal conditions (in words),"p53K382me2 in U2OS cells; basal, with TSA 400 nM, 1 h",little p53K382me2 was present
COc1cccc2c1C(=O)c1c(O)c3c(c(O)c1C2=O)C[C@@](O)(C(=O)CO)C[C@@H]3O[C@H]1C[C@H](N)[C@H](O)[C@H](C)O1 [doxorubicin],p53K382me2 level in immunoprecipitated p53 (in words),"p53K382me2 in U2OS cells; doxorubicin 4 h (5 µg/mL in legend, 0.5 µg/mL in method)",increased substantially
same,p300/CBP at p53 target regions (in words),[1],enrichment of p300/CBP
"p53K370me2: p53 CTD peptide dimethylated at K370 (SSHLK(Me2)SKKGQSTSRHKKLMFKTEGP; also: biotin label, position not given here)",GST-TTD binding in peptide microarray (in words),GST 53BP1-TTD,more weakly
"p53K372me2: p53 CTD peptide dimethylated at K372 (SSHLKSK(Me2)KGQSTSRHKKLMFKTEGP; also: biotin label, position not given here)",GST-TTD binding in peptide microarray (in words),GST 53BP1-TTD,more weakly
"p53K382me2: p53 peptide dimethylated at K382 (residues 377–386; biotinylated 366–390 for microarray) (SSHLKSKKGQSTSRHKK(Me2)LMFKTEGP; also: biotin label, position not given here)","chemical shift changes in 1H,15N HSQC spectra of TTD (in words)","53BP1 TTD, wild type",most significant changes in the K382me2-binding cage
same,"anti-p53K382me2 antibody reactivity, fold weaker than with p53K381acK382me2 peptide",[2],16 fold
"p53K382me2K386ac: biotinylated p53 CTD peptide with K382me2 and K386ac (SSHLKSKKGQSTSRHKK(Me2)LMFK(Ac)TEGP; also: biotin label, position not given here)",GST-TTD binding in peptide microarray (in words),GST 53BP1-TTD,recognizes
